Compound activity: PubChem, Sanford-Burnham Center for Chemical Genomics
697 NFkB inh: inhibitors of the PMA/ionomycin-induced NF-kB reporter in 697 B cells. 697 B-cell NF-kB luciferase reporter, 16 h. inhibition, % at 4 µM. actives 0.33% (n = 330,000). AID 435022; in the data active = inhibition above about 35%
Gli-Sufu block: Gli-Sufu pathway antagonism | Sufu-KO-LIGHT fibroblasts, Gli luciferase reporter luminescence | inhibition, % at 5 µM | actives 0.74% (n = 340,000) | AID 588413;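 active = inhibition above about 55%, limit read from the data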;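 also: 0% = DMSO-treated cells and 100% = wells with medium but no cells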
Jurkat NFkB inh: lowers PMA/ionomycin-induced NF-kB signal in Jurkat cells; PMA/ionomycin-induced NF-kB luciferase reporter, luminescence; inhibition, % at 4 µM; actives 0.53% (n = 330,000); AID 435003; in the data active = inhibition above about 50%
H9c2 TAG inh: reduces triacylglycerol accumulation in H9c2 cells; Nile Red lipid (TAG) fluorescence; cells loaded with 200 µM oleic acid; inhibition, % at 12.5 µM; actives 0.66% (n = 230,000);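 active = pattern-corrected inhibition of lipid staining of at least 50% with the nuclear-stain viability signal not falling by more than 50%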;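 also: 0% = DMSO wells and 100% = triacsin C control wells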
iPSC survival up: enhancers of human iPSC single-cell survival; hiPSC single-cell survival, ATPlite luminescence; 100% = ROCK inhibitor wells, 0% = DMSO; survival enhancement, % at 20 µM; actives 0.044% (n = 360,000); AID 602274; in the data active = survival enhancement above about 18%;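 also: cells exposed to compounds for 16 hours before the ATP read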
Hep lipid drop: modulators of hepatic lipid droplet formation. AID 1656. inhibition, % at 6.5 µM. AML12 mouse hepatocytes, oleate lipid droplets, BODIPY imaging. actives 0.4% (n = 240,000);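 active = lipid droplet intensity inhibited by at least 50%, with more than 500 cells counted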
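Technique: fluorescence imaging, 20x objective, two fields per well / Assay system: AML12 hepatocytes (mouse) / Measure: % inhibition of lipid droplet signal / Doses: 6.5 µM single-point dosing / Incubation: overnight exposure / Reagent: 100 µM oleic acid challenge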
Gli-Sufu confirm: confirmation of Gli-SUFU pathway antagonists; Sufu-KO-LIGHT cells, Gli luciferase reporter, luminescence; actives 40% (n = 2,500); inhibition, % at 5 µM; shares compounds with Gli-Sufu block;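 active = mean inhibition at 5 µM reaching about 45%, limit read from the data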;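 also: plate controls were DMSO-treated cells for no effect and wells lacking cells for full effect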
Gli cytotox: cytotoxic in Gli-SUFU antagonist counter-screen | actives 32% (n = 2,500) | cytotoxicity, % at 5 µM | Sufu-KO-LIGHT cells cytotoxicity, ATP luminescence | AID 651994 | shares compounds with Gli-Sufu block;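 active = mean cytotoxicity at 5 µM above about 25%, limit read from the data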;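 also: cells exposed to compound overnight for roughly 16 to 18 hours; plate controls were DMSO wells with cells for no effect and medium without cells for full effect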
Wnt3a cs: Wnt3a reporter inhibition counter-screen. shares compounds with Gli-Sufu block. Wnt-LIGHT cells, Wnt3a-driven luciferase reporter, luminescence. inhibition, % at 6.25 µM. actives 20% (n = 2,500). AID 651995;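 active = mean inhibition above about 25%, limit read from the data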
* marks the source's active call; other numbers are inactive results. The list is not random: actives were taken first. Their share in the collection is about 1.8%.

How did C[C@@H]1CN([C@H](C)CO)S(=O)(=O)c2ccc(Br)cc2O[C@@H]1CN(C)Cc1ccc(-c2ccccc2)cc1 do in these assays?
H9c2 TAG inh: -7.7; iPSC survival up: 5.7

What do the screens show for `COc1ccc(CNC(=O)C2(CC3CC(c4ccccc4)=NO3)CCNCC2)cc1` (stereo not drawn)?
697 NFkB inh: -2.4; Gli-Sufu block: 4.5; Jurkat NFkB inh: 8.3; H9c2 TAG inh: 4.0; iPSC survival up: -1.0

Results for CCCCN(CCCC)CCNC(=O)c1cn(C)c2ccc(S(=O)(=O)N3CCCC3)cc2c1=O ?
697 NFkB inh: -20.1; Jurkat NFkB inh: -7.8; iPSC survival up: -0.4; Hep lipid drop: 13.2

Results for Cc1ccccc1Cn1c(C)nc2ccccc21 ?
697 NFkB inh: -23.3; Gli-Sufu block: 68.8*; Jurkat NFkB inh: 32.0; iPSC survival up: -0.3; Hep lipid drop: -24.4; Gli-Sufu confirm: 56.1*; Gli cytotox: 36.5*; Wnt3a cs: 29.9*

Results for CC(C)(CNC(=O)CO/N=C1/C=C2CCC3C(C(O)C[C@@]4(C)C3CC[C@]4(O)C(=O)CO)[C@@]2(C)CC1)C(O)C(=O)O (stereo partly drawn) ?
697 NFkB inh: -2.1; Gli-Sufu block: 3.7; Jurkat NFkB inh: 10.5; iPSC survival up: 0.0; Hep lipid drop: -5.7

How did NC(=O)c1ccc(NC(=O)CN2CCN(c3ccccc3)CC2)cc1 do in these assays?
697 NFkB inh: 1.5; Gli-Sufu block: 3.5; Jurkat NFkB inh: -6.2; H9c2 TAG inh: 7.9; iPSC survival up: -0.3; Hep lipid drop: 5.7

What do the screens show for `COC(=O)c1ccc(OCc2cc(=O)n3ccsc3n2)cc1`?
697 NFkB inh: -32.5; Gli-Sufu block: 79.9*; Jurkat NFkB inh: -36.3; iPSC survival up: 2.0; Hep lipid drop: -1.7; Gli-Sufu confirm: 18.1; Gli cytotox: 9.5; Wnt3a cs: 2.1

Results for CC1=C(C(N)=O)C(c2cccnc2)n2nc(SCc3ccccc3Cl)nc2N1 (stereo not drawn) ?
697 NFkB inh: -3.4; Gli-Sufu block: 58.1*; Jurkat NFkB inh: -13.3; H9c2 TAG inh: -31.1; iPSC survival up: -1.0; Hep lipid drop: -3.8; Gli-Sufu confirm: 9.8; Gli cytotox: 7.3; Wnt3a cs: -11.9

Results for COc1cc(CN(C)CC2CCCN(CCc3ccc(F)cc3)C2)c(Cl)cc1O (stereo not drawn) ?
697 NFkB inh: -0.8; Gli-Sufu block: 55.1*; Jurkat NFkB inh: -3.4; H9c2 TAG inh: 5.2; iPSC survival up: -0.7; Hep lipid drop: 6.2; Gli-Sufu confirm: 15.2; Gli cytotox: 6.5; Wnt3a cs: -25.4

Results for O=C(NCc1ccc2c(c1)OCO2)c1nc(Cn2cc([N+](=O)[O-])cn2)no1 ?
697 NFkB inh: 9.5; Gli-Sufu block: 53.7; Jurkat NFkB inh: 7.8; iPSC survival up: -0.3; Hep lipid drop: -1.7; Gli-Sufu confirm: 11.2; Gli cytotox: -10.1; Wnt3a cs: -2.6

What do the screens show for `O=C(NCc1ccccn1)Nc1ccccc1C(F)(F)F`?
697 NFkB inh: -17.2; Gli-Sufu block: -14.6; Jurkat NFkB inh: 13.7; H9c2 TAG inh: 11.3; iPSC survival up: -0.4; Hep lipid drop: -18.0

What do the screens show for `O=C(Cn1ncc2ccccc21)N1CCN(c2cccc(C(F)(F)F)c2)CC1`?
697 NFkB inh: 15.1; Gli-Sufu block: 55.9*; Jurkat NFkB inh: -4.6; iPSC survival up: 1.4; Hep lipid drop: -33.3; Gli-Sufu confirm: 15.2; Gli cytotox: 0.2; Wnt3a cs: -43.3

How did CC(C)CC(OC(=O)c1ccc(Cl)nc1)C(=O)NC1CCCC1 (stereo not drawn) do in these assays?
697 NFkB inh: 9.1; Gli-Sufu block: 55.8*; Jurkat NFkB inh: -2.1; iPSC survival up: -0.3; Hep lipid drop: -2.6; Gli-Sufu confirm: 15.9; Gli cytotox: 8.6; Wnt3a cs: 50.1*

How did COc1cc(/C=N/NC(=O)c2ccccc2O)ccc1OC(=O)CC1SC(=O)NC1=O (stereo not drawn) do in these assays?
697 NFkB inh: 9.1; Gli-Sufu block: 57.5*; Jurkat NFkB inh: 1.4; H9c2 TAG inh: -2.1; iPSC survival up: 0.0; Hep lipid drop: 17.6; Gli-Sufu confirm: 6.8; Gli cytotox: 7.2; Wnt3a cs: -48.4

What do the screens show for `CCN1CCN(CCCNC(=O)C2c3ccccc3C(=O)N(c3ccc(OC)cc3)C2c2ccc(OC)cc2)CC1` (stereo not drawn)?
697 NFkB inh: 10.3; Gli-Sufu block: -13.1; Jurkat NFkB inh: -2.4; H9c2 TAG inh: 12.0; iPSC survival up: 0.2; Hep lipid drop: 2.8

How did CC(=O)Nc1ccc(NC(=O)C(C)OC(=O)CCCOc2ccc(Cl)cc2C)cc1 (stereo not drawn) do in these assays?
697 NFkB inh: -21.5; Gli-Sufu block: -1.4; Jurkat NFkB inh: 6.1; H9c2 TAG inh: -10.3; iPSC survival up: 1.2

How did CCOc1ccc(CN(C)C(=O)[C@H](Cc2ccccc2)NC(=O)OCc2ccccc2)cc1OC do in these assays?
697 NFkB inh: -10.7; Gli-Sufu block: 21.2; Jurkat NFkB inh: 3.8; iPSC survival up: 0.2; Hep lipid drop: -10.0

Results for Cc1cc(C)n2c(SCCC(C)C)nnc2n1 ?
697 NFkB inh: -4.4; Gli-Sufu block: 62.5*; Jurkat NFkB inh: -4.4; iPSC survival up: 9.3; Gli-Sufu confirm: -0.6; Gli cytotox: 7.6; Wnt3a cs: -40.5

How did CCN(CC)CCN(C(=O)c1cc2ccccc2cc1OC)c1nc2ccc(F)cc2s1 do in these assays?
697 NFkB inh: 1.2; Gli-Sufu block: 51.0; Jurkat NFkB inh: -22.3; iPSC survival up: 0.4; Hep lipid drop: 7.5; Gli-Sufu confirm: 28.1; Gli cytotox: -1.6; Wnt3a cs: -34.6

How did CCOC(=O)Cn1c(COc2ccccc2OC)[n+](C)c2ccccc21 do in these assays?
697 NFkB inh: 2.9; Gli-Sufu block: 52.0; Jurkat NFkB inh: 8.3; H9c2 TAG inh: 3.6; iPSC survival up: -0.1; Gli-Sufu confirm: 17.7; Gli cytotox: 13.8; Wnt3a cs: 18.0

Results for COc1ccc(NS(=O)(=O)c2ccc3c(c2)OCCO3)cc1OC ?
697 NFkB inh: -16.5; Gli-Sufu block: 65.9*; Jurkat NFkB inh: 25.3; iPSC survival up: 0.1; Hep lipid drop: -33.0; Gli-Sufu confirm: 59.8*; Gli cytotox: 29.0*; Wnt3a cs: 30.4*

What do the screens show for `COC(=O)c1[nH]c2cc(OC)ccc2c1NC(=O)CN1CCC(C(N)=O)(N2CCCCC2)CC1`?
697 NFkB inh: 6.3; Gli-Sufu block: 74.9*; Jurkat NFkB inh: -7.6; H9c2 TAG inh: 14.2; iPSC survival up: -2.3; Hep lipid drop: 5.5; Gli-Sufu confirm: 23.9; Gli cytotox: 6.6; Wnt3a cs: -1.3

How did CCCCc1nc(N2CCN(C(=O)c3ccco3)CC2)c(C#N)c2c1CCCC2 do in these assays?
697 NFkB inh: -12.7; Gli-Sufu block: 66.4*; Jurkat NFkB inh: -3.0; iPSC survival up: -0.8; Hep lipid drop: 0.7; Gli-Sufu confirm: 24.7; Gli cytotox: 11.6; Wnt3a cs: 35.0*
